ChEMBL document CHEMBL4364245 (Eur J Med Chem, 2019)

Experiments:
[1] = Inhibition of influenza B virus (B/PHUKET/3073/2013)) Neuraminidase in using 4-MUNANA as substrate preincubated for 10 mins followed by substrate addition and measured after 40 mins by fluorescence based assay
Method in brief: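 Influenza B/PHUKET/3073/2013 NA, in MES buffer at pH 6.5 with CaCl₂, was preincubated with inhibitor for 10 min at 37°C. MUNANA substrate was added for 40 min at 37°C, and the reaction was stopped with 0.2 M glycine-NaOH at pH 10.2. Fluorescence was read at ex 365 / em 455 nm minus substrate blanks. IC50 was taken from % inhibition curves, mean ± SD of three experiments.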

[2] = tested on: Influenza A virus; assay: Antiviral activity against Influenza A virus (A/goose/Guangdong/SH7/2013(H5N1)) infected in CEF cells assessed as reduction in virus-induced cytopathic effect incubated for 48 hrs by CCK-8 assay; format: functional, organism-based
[3] = tested on: Influenza A virus; assay: Antiviral activity against Influenza A virus (A/Chicken/Hebei/LZF/2014(H5N2)) infected in CEF cells assessed as reduction in virus-induced cytopathic effect incubated for 48 hrs by CCK-8 assay; format: functional, organism-based
[4] = Cytotoxicity against chicken CEF cells assessed as reduction in cell viability incubated for 48 hrs by CCK8 assay; format: cell-based, Gallus gallus
Method in brief: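 Mock-infected chicken embryo fibroblasts received 2-fold serial dilutions of compound in DMEM with 1% FBS for 48 h at 37°C under 5% CO₂. Viability was read by CCK-8 (90 min, A450).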

[5] = molecular target: Neuraminidase (Influenza A virus (A/Memphis/1/1971(H3N2)), UniProt P03471); assay: Inhibition of influenza A virus (A/Chicken/Hebei/LZF/2014(H5N2)) Neuraminidase N2 in using 4-MUNANA as substrate preincubated for 10 mins followed by substrate addition and measured after 40 mins by fluorescence based assay
Chain of Neuraminidase (Influenza A virus (A/Memphis/1/1971(H3N2)), UniProt P03471) (P03471 whole entry): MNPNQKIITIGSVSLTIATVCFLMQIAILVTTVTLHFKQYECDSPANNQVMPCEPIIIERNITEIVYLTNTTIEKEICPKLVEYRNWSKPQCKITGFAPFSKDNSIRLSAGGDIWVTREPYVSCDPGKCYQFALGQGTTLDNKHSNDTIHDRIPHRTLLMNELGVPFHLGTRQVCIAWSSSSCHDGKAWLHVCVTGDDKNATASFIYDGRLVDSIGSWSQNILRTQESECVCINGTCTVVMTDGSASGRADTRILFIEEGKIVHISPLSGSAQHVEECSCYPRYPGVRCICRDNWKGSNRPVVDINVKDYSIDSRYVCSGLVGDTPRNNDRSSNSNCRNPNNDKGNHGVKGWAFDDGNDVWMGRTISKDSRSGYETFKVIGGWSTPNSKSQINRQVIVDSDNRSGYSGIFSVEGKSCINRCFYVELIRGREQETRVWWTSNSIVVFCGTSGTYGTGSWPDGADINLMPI

Row | Structure (SMILES) | IC50 [1] [µM] | EC50 [2] [µM] | EC50 [3] [µM] | CC50 at 48 h [4] [µM] | IC50 [5] [µM]
1 | CCC(CC)O[C@@H]1C=C(C(=O)N[C@@H](C(=O)O)C(C)C)C[C@H](NCc2ccc(SC)cc2)[C@H]1NC(C)=O | > 100 | > 100 | 26.6 | > 200 | –
2 | CCC(CC)O[C@@H]1C=C(C(=O)NCc2ccc(C(=O)O)cc2)C[C@H](NCc2ccc(N3CCCC3)cc2)[C@H]1NC(C)=O | – | – | – | – | 4.7
3 | CCC(CC)O[C@@H]1C=C(C(=O)O)C[C@H](NCc2ccc(SC)cc2)[C@H]1NC(C)=O | 7.97 | 0.66 | 0.48 | > 200 | 8.34
4 | CCC(CC)O[C@@H]1C=C(C(=O)NCc2ccc(F)cc2)C[C@H](NCc2ccc(N3CCCC3)cc2)[C@H]1NC(C)=O | – | – | – | – | 48.4
5 | CCC(CC)O[C@@H]1C=C(C(=O)NCc2ccc(Cl)cc2)C[C@H](NCc2ccc(N3CCCC3)cc2)[C@H]1NC(C)=O | – | > 100 | > 100 | 77.1 | 0.94
6 | CCC(CC)O[C@@H]1C=C(C(=O)N[C@@H](C(=O)O)C(C)C)C[C@H](NCc2ccc(Sc3ccccc3)cc2)[C@H]1NC(C)=O | > 100 | – | – | – | > 100
7 | CCC(CC)O[C@@H]1C=C(C(=O)NCc2ccc(C(=O)O)cc2)C[C@H](NCc2ccc(Sc3ccccc3)cc2)[C@H]1NC(C)=O | – | – | – | – | > 100
8 | CCC(CC)O[C@@H]1C=C(C(=O)NCc2ccc(Cl)cc2)C[C@H](NCc2ccc(SC)cc2)[C@H]1NC(C)=O | > 100 | – | – | – | –
9 | CCC(CC)O[C@@H]1C=C(C(=O)NCc2ccc(C(=O)O)cc2)C[C@H](NCc2ccc(N(CC)CC)cc2)[C@H]1NC(C)=O | – | – | – | – | 13.3
10 | CCC(CC)O[C@@H]1C=C(C(=O)N[C@@H](C(=O)O)C(C)C)C[C@H](NCc2ccc(N3CCCC3)cc2)[C@H]1NC(C)=O | – | – | – | – | 2.41
11 | CCC(CC)O[C@@H]1C=C(C(=O)O)C[C@H](N)[C@H]1NC(C)=O [OSELTAMIVIR CARBOXYLATE] | 0.037 | 0.82 | 0.17 | > 200 | –
